Test results published in ChEMBL document CHEMBL1154742, “Modular synthesis and in vitro and in vivo antimalarial assessment of C-10 pyrrole mannich base derivatives of artemisinin” (J Med Chem, 2010).

What was measured:
KB = assay: Cytotoxicity against human KB cells after 72 hrs by alamar blue assay; format: cell-based
How it was run: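 KB cells seeded at 4 × 10^4 cells/mL in RPMI 1640 with 10% heat-inactivated fetal calf serum and grown 24 h at 37 °C in 5% CO2. Compound dilution series added in triplicate for 72 h, with podophyllotoxin as positive control. AlamarBlue added for 2-4 h; fluorescence read at ex 530/em 585 nm and IC50 obtained by curve fitting.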

Plasmodium falciparum [1] = assay: Antimalarial activity against chloroquine-sensitive Plasmodium falciparum 3D7 assessed as growth inhibition by [3H]hypoxanthine incorporation assay; format: functional, organism-based
How it was run: (§1)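 Asynchronous P. falciparum culture (65-75% rings, 0.5% parasitemia) at 2.5% final hematocrit, with triplicate 3-fold drug dilutions (10.0 to 0.0041 μg/mL) in RPMI 1640 with 0.5% Albumax II, glucose, L-glutamine and 5 μM hypoxanthine. DMSO was ≤0.01% final. After 24 h at 37 °C in 5% CO2, [3H]hypoxanthine (0.2 μCi/well) was added for a further 24 h. Plates were frozen and harvested, incorporation counted by scintillation, and IC50 obtained by curve fitting.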

[2] = Therapeutic index, ratio of IC50 for human KB cells to IC50 for Plasmodium falciparum 3D7; format: cell-based; conditions: KB cells (cytotoxicity) versus Plasmodium falciparum 3D7, read-out: TI
Plasmodium falciparum [3] = assay: Antimalarial activity against chloroquine-sensitive Plasmodium falciparum 3D7 assessed as growth inhibition by [3H]hypoxanthine incorporation assay relative to artemisinin; format: functional
Plasmodium berghei [4] = assay: Antimalarial activity against Plasmodium berghei ANKA infected NMRI mice (Mus musculus) assessed as reduction of parasitemia treated perorally for 3 days measured on day 4; format: functional; conditions: po
Plasmodium falciparum [5] = assay: Antimalarial activity against chloroquine-resistant Plasmodium falciparum K1 (Thailand) assessed as growth inhibition by [3H]hypoxanthine incorporation assay; format: functional, organism-based; how it was run: as §1
Plasmodium falciparum [6] = assay: Antimalarial activity against chloroquine-resistant Plasmodium falciparum K1 (Thailand) assessed as growth inhibition by [3H]hypoxanthine incorporation assay relative to artemisinin; format: functional
Plasmodium berghei [7] = assay: Antimalarial activity against Plasmodium berghei ANKA infected Swiss CD1 mice (Mus musculus) assessed as reduction of parasitemia at 30 mg/kg, perorally administered after 3 hrs of infection for 3 days measured on day 4 relative to control; format: functional; conditions: route oral
How it was run: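 Male Swiss CD-1 mice (20 g) infected iv with 4 × 10^6 P. berghei ANKA-infected red cells on day 0, in groups of five. Compound was given orally in standard suspending vehicle (carboxymethylcellulose, benzyl alcohol, Tween 80, saline), 3 × 30 mg/kg, starting 3 h post-infection, once daily. Parasitemia was counted on Giemsa-stained smears on day 4 and expressed as % inhibition versus the untreated group mean.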

Plasmodium berghei [8] = assay: Antimalarial activity against Plasmodium berghei ANKA infected NMRI mice (Mus musculus) assessed as mean survival time at 10 mg/kg, intraperitoneally 4 consecutive doses for 3 days measured on day 4 by FACS analysis; conditions: route intraperitoneal
Plasmodium berghei [9] = assay: Antimalarial activity against Plasmodium berghei ANKA infected NMRI mice (Mus musculus) assessed as reduction of parasitemia at 10 mg/kg, intraperitoneally 4 consecutive doses for 3 days measured on day 4 by FACS analysis; conditions: ip

Row | Structure (SMILES) | IC50 (KB) [nM] | IC50 (Plasmodium falciparum [1]) [nM] | selectivity ratio [2] | Ratio IC50 (Plasmodium falciparum [3]) | ED50 (Plasmodium berghei [4]) [mg/kg] | ED90 (Plasmodium berghei [4]) [mg/kg] | IC50 (Plasmodium falciparum [5]) [nM] | Ratio IC50 (Plasmodium falciparum [6]) | inhibition in vivo at 30 mg/kg (Plasmodium berghei [7]) [%] | MSD (Plasmodium berghei [8]) [days] | inhibition in vivo at 10 mg/kg (Plasmodium berghei [9]) [%]
1 | CCN(CC)CCCC(C)Nc1ccnc2cc(Cl)ccc12 (stereo not drawn) [CHLOROQUINE PHOSPHATE] | 112000 | – | – | – | – | – | – | – | – | – | –
2 | C[C@H]1[C@H](c2cccn2C)O[C@@H]2O[C@@]3(C)CC[C@H]4[C@H](C)CC[C@@H]1[C@@]24OO3 | 60300 | 5.2 | 11600 | 2.46 | 4.5 | 8.5 | – | – | – | – | –
3 | C[C@H]1[C@H](c2ccc(CN3CCCCC3)[nH]2)O[C@@H]2O[C@@]3(C)CC[C@H]4[C@H](C)CC[C@@H]1[C@@]24OO3 | 143000 | 59.4 | 2410 | 0.22 | – | – | – | – | – | – | –
4 | C[C@H]1[C@H](c2ccc(CN3CCCCC3)n2C)O[C@@H]2O[C@@]3(C)CC[C@H]4[C@H](C)CC[C@@H]1[C@@]24OO3 | 39200 | 6.1 | 6430 | 2.1 | – | – | – | – | – | – | –
5 | C[C@H]1[C@H](c2ccc(CN3CCCC3)n2C)O[C@@H]2O[C@@]3(C)CC[C@H]4[C@H](C)CC[C@@H]1[C@@]24OO3 | 42200 | 3.7 | 11400 | 3.46 | – | – | – | – | – | – | –
6 | C[C@H]1[C@H](c2ccc(CN3CCOCC3)[nH]2)O[C@@H]2O[C@@]3(C)CC[C@H]4[C@H](C)CC[C@@H]1[C@@]24OO3 | 56500 | 2.5 | 22600 | 2.84 | 2.11 | 4.3 | 3.2 | 2.56 | 100 | – | –
7 | C[C@H]1[C@H](c2ccc(CN3CCCC3)[nH]2)O[C@@H]2O[C@@]3(C)CC[C@H]4[C@H](C)CC[C@@H]1[C@@]24OO3 | 47000 | 16.9 | 2780 | 0.76 | – | – | – | – | – | – | –
8 | C[C@H]1[C@H](c2ccc(CN3CCC(N4CCCC4)CC3)n2C)O[C@@H]2O[C@@]3(C)CC[C@H]4[C@H](C)CC[C@@H]1[C@@]24OO3 | – | 2.5 | – | 5.12 | – | – | 7.3 | 1.12 | – | – | –
9 | CC(C)N1CCN(Cc2ccc([C@@H]3O[C@@H]4O[C@@]5(C)CC[C@H]6[C@H](C)CC[C@@H]([C@H]3C)[C@@]46OO5)n2C)CC1 | – | 5.1 | – | 2.51 | – | – | 8.3 | 0.99 | – | – | –
10 | C[C@H]1[C@H](OC(=O)CCC(=O)O)O[C@@H]2O[C@@]3(C)CC[C@H]4[C@H](C)CC[C@@H]1[C@@]24OO3 [ARTESUNATE] | – | – | – | – | 3.23 | > 10 | – | – | 100 | 8 | 98
11 | C[C@H]1[C@H](c2ccc(CN(C)C)[nH]2)O[C@@H]2O[C@@]3(C)CC[C@H]4[C@H](C)CC[C@@H]1[C@@]24OO3 | 43600 | 20.5 | 2130 | 0.62 | – | – | – | – | – | – | –
12 | C[C@H]1[C@H](c2ccc(CN3CCS(=O)(=O)CC3)n2C)O[C@@H]2O[C@@]3(C)CC[C@H]4[C@H](C)CC[C@@H]1[C@@]24OO3 | 68300 | 2.2 | 31100 | 5.82 | – | – | 3.57 | 2.3 | – | – | –
13 | C[C@H]1[C@H](c2ccc[nH]2)O[C@@H]2O[C@@]3(C)CC[C@H]4[C@H](C)CC[C@@H]1[C@@]24OO3 | 62500 | 7.4 | 8450 | 1.73 | – | – | – | – | – | – | –
14 | C[C@H]1[C@H](c2ccc(CN3CCN(C)CC3)n2C)O[C@@H]2O[C@@]3(C)CC[C@H]4[C@H](C)CC[C@@H]1[C@@]24OO3 | 96500 | 6.5 | 14800 | 1.97 | 1.99 | 5.34 | 3.8 | 2.16 | 100 | 9 | 100
15 | C[C@@H]1CC[C@H]2[C@@H](C)C(=O)O[C@@H]3O[C@@]4(C)CC[C@@H]1[C@]32OO4 [ARTEMISININ] | > 354000 | 12.8 | > 27700 | – | – | – | 8.2 | – | – | – | –
16 | CO[C@H]1O[C@@H]2O[C@@]3(C)CC[C@H]4[C@H](C)CC[C@@H]([C@H]1C)[C@@]24OO3 [ARTEMETHER] | – | 4.2 | – | – | – | 10.6 | – | 2.41 | 100 | – | –
17 | C[C@H]1[C@H](c2ccc(CN3CCN(C)CC3)[nH]2)O[C@@H]2O[C@@]3(C)CC[C@H]4[C@H](C)CC[C@@H]1[C@@]24OO3 | 85200 | 6.5 | 13100 | 1.97 | – | – | 5 | 1.64 | 97.7 | 7 | 98
18 | C[C@H]1[C@H](c2ccc(CN(C)C)n2C)O[C@@H]2O[C@@]3(C)CC[C@H]4[C@H](C)CC[C@@H]1[C@@]24OO3 | – | 31.6 | – | 0.4 | – | – | – | – | – | – | –
19 | C[C@H]1[C@H](c2ccc(CN3CCSCC3)n2C)O[C@@H]2O[C@@]3(C)CC[C@H]4[C@H](C)CC[C@@H]1[C@@]24OO3 | 138000 | 7.2 | 19100 | 1.78 | – | – | – | – | – | – | –
20 | CCN(CC)Cc1ccc([C@@H]2O[C@@H]3O[C@@]4(C)CC[C@H]5[C@H](C)CC[C@@H]([C@H]2C)[C@@]35OO4)[nH]1 | – | 75.8 | – | 0.17 | – | – | – | – | – | – | –
21 | C[C@H]1[C@H](c2ccc(CN3CCOCC3)n2C)O[C@@H]2O[C@@]3(C)CC[C@H]4[C@H](C)CC[C@@H]1[C@@]24OO3 | 86200 | 3.5 | 24600 | 3.66 | 1.77 | 5.2 | 1.9 | 4.32 | 100 | – | –
22 | CC(C)N1CCN(Cc2ccc([C@@H]3O[C@@H]4O[C@@]5(C)CC[C@H]6[C@H](C)CC[C@@H]([C@H]3C)[C@@]46OO5)[nH]2)CC1 | 45300 | 8.5 | 5330 | 1.51 | – | – | 3.5 | 2.34 | 90.5 | 6 | 90
